CRFBP-R2 agonist = CRF-BP/CRF-R2 complex agonism; HEK293 CRF-R2/CRF-BP, calcium dye fluorescence (FLIPR); percent of saturating CRF peptide response; activation, % at 13.2 µM; actives 0.46% (n = 350,000); AID 588473;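 active means activation of at least 50%, plus an integration ratio under a set limit after plate pattern correction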;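 further: plate controls were neutral control wells without compound for no effect and CRF at EC100 for full effect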
IMP-1 inhibitor = blocks Pseudomonas aeruginosa IMP-1 metallo-beta-lactamase; purified IMP-1, nitrocefin hydrolysis, epi-absorbance fluorescence; inhibition, % at 5.6 µM; actives 0.45% (n = 290,000);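 active means inhibition above the mean plus 3 SD of all compounds in the same screening run, cut at about 4.5% in these data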;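 further: 0% = IMP-1 with DMSO and 100% = DMSO wells lacking enzyme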
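System: purified IMP-1 / Input: IMP-1 dispensed at 0.2 nM / Medium: 50 mM HEPES pH 7.1, 50 µM ZnSO4, 0.05% Brij 35 / Timing: 15 min enzyme–compound preincubation, then 25 min nitrocefin reaction, 25 °C / Technique: plate fluorescence quenching by hydrolysis product, ex 480/em 530 nm / Repeats: singlicate testing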
CRFR2-BP antag = antagonists of CRF-binding protein/CRF-R2 receptor complex | HEK293 CRF-R2/CRF-BP, CRF-induced calcium fluorescence | inhibition, % at 11.8 µM | actives 0.59% (n = 350,000);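 active means inhibition of the ligand-induced calcium signal above about 50% at the single tested concentration, limit read from the data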
VIM-2 inhibitor = inhibitors of Pseudomonas aeruginosa VIM-2 metallo-beta-lactamase. purified VIM-2, nitrocefin hydrolysis, epi-absorbance fluorescence. inhibition, % at 5.6 µM. actives 0.89% (n = 290,000);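 active means inhibition above the mean of all tested compounds plus 3 SD, cutoff set per screening run, cut at about 7.5% in these data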;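 further: red hydrolysis product quenches plate fluorescence so inhibitors raise well fluorescence; 0% = enzyme with DMSO and 100% = DMSO without enzyme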
zfTRPN1 agonist = agonists of zebrafish TRPN1 channel; HEK293 zebrafish TRPN1-YFP, Fluo-8 calcium fluorescence; 100% = response to 87 µM carbachol; activation, % at 3 µM; actives 0.18% (n = 220,000); AID 1424;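 active means activation above its plate's cutoff, the mean activation of test wells on that plate plus 3 SD, cut at about 19% in these data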;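 further: 0% = DMSO alone and 100% = 87 µM carbachol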
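Material: zebrafish TRPN1-YFP in HEK293 cells; Doses: single test compound dose, 3 µM nominal, 0.3% DMSO; Timing: dye loading 1 h at 37 °C, then 30 min room temperature; Technique: intracellular calcium fluorescence with Fluo-8; Benchmarks: high carbachol 87 µM, low DMSO alone.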
TRPML3 ag = activates the human TRPML3 channel; Q8TDD5; HEK293 TRPML3-YFP, Fluo-8 calcium fluorescence; 100% = the carbachol control signal; activation, % at 3 µM; actives 0.29% (n = 220,000);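 active means activation above its plate's cutoff, the mean activation of the plate's test wells plus 3 SD, cut at about 12% in these data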;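 further: 0% = DMSO only wells and 100% = carbachol wells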
Target sequence (Q8TDD5 whole entry, looked up): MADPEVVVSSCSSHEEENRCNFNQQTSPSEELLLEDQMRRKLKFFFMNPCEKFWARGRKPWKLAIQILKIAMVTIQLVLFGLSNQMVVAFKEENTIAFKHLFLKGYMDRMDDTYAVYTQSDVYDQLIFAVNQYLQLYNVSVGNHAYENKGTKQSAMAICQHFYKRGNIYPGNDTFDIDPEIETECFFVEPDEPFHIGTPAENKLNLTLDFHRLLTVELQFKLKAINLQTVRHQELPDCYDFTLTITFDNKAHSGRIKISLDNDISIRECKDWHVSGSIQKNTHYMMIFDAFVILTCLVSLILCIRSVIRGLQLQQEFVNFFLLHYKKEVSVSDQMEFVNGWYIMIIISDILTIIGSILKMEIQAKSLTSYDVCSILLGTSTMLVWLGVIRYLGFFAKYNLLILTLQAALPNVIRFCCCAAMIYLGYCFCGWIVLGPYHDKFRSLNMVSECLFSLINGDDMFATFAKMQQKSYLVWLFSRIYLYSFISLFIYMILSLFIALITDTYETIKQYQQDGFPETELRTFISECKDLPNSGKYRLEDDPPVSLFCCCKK
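Test system: HEK293 cells stably carrying human TRPML3-YFP; Doses: single dose, 3 µM final nominal compound, 0.3% DMSO final; Schedule: dye loading 1 h 37 °C then 30 min ambient, 125 s read; Technique: Fluo-8 calcium fluorescence; Benchmarks: high control carbachol 87 µM, low control DMSO.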
An asterisk follows results filed as active; / = not tested or not shown. A selection: hits, their analogues and other compounds. The true share with any hit is near 2.1%.

SMILES | CRFBP-R2 agonist | IMP-1 inhibitor | CRFR2-BP antag | VIM-2 inhibitor | zfTRPN1 agonist | TRPML3 ag
CC(C)=C1C2CCC1C(C(=O)Nc1sc(C)c(-c3ccc(C(C)C)cc3)c1C(N)=O)C2C(=O)O (stereo not drawn) | 78* | -1 | 109* | -2 | -2 | 0
COc1ccc(/C=N/Nc2ccc([N+](=O)[O-])cc2S(=O)(=O)N2CCN(C)CC2)cc1 | 56* | -5 | -52 | -5 | 1 | 1
Nc1nc(-c2ccccc2)c(CCCOc2ccc(NC(=O)CBr)cc2)c(=O)[nH]1 | 0 | / | 0 | / | / | /
CCN(CC(=O)Nc1c(F)cccc1F)C(=O)c1ccc2c(=O)n3c(nc2c1)CCC3 | -1 | / | 104* | / | / | /
COc1ccc(Cl)cc1NC(=O)C1CCN(S(C)(=O)=O)CC1 | 0 | -2 | 4 | -1 | / | /
O=C(CSc1c(Cl)cccc1Cl)NC1CCCc2ccccc21 (stereo not drawn) | 1 | 8.0* | 1 | 1 | -1 | -1
O=C1CCCC2=C1CC(C(=O)OCc1ccccc1)C(=O)N2Cc1ccccc1 (stereo not drawn) | -7 | / | -2 | / | / | /
Cc1oc2c(C)c3oc(=O)c(CCC(=O)NCCCCCC(=O)O)c(C)c3cc2c1C | -2 | -3 | 13 | -1 | / | /
O=C(CCN1CCN(c2ccccc2)CC1)NNC(=S)Nc1ccccc1Cl | 0 | -4 | 0 | -3 | 1 | 0
Cc1ccc(Nc2c(-c3ccccn3)nc3ccc(C)cn23)cc1 | -1 | -5 | 5 | -4 | -3 | -1
CCN(CC)CCNC(=O)CSc1c2c(nc3cc(Cl)ccc13)CCCC2 | -1 | -1 | -6 | 8.4* | 1 | 1
COc1ccc(C2(C)NC(=O)N(CC(=O)c3cc(C)n(C4CC4)c3C)C2=O)cc1 (stereo not drawn) | 100* | / | -52 | / | / | /
Cc1ccc(-c2nnc3c4ccccc4c(C)nn23)cc1NC(=O)CN1CCOCC1 | / | -4 | / | -3 | 1 | 1
CCC(C)c1ccccc1NC(=O)c1cccc(-n2cnnn2)c1 (stereo not drawn) | 0 | / | -5 | / | / | /
COCCn1c(=O)[nH]c2cc(C(=O)N3CCN(c4cccc(C)c4C)CC3)ccc2c1=O | 0 | -3 | 2 | -4 | / | /
CCc1ccc(NC(=O)C(CC)c2ccccc2)cc1 (stereo not drawn) | 60* | -1 | -65 | -2 | 19 | 11
C=CCC1c2cccc(C(=O)O)c2C(=O)N1c1cccc(OC)c1 (stereo not drawn) | -1 | -4 | 2 | 4 | 1 | 1
c1ccc(CCN2CCN=C2Nc2ccccc2)cc1 | -1 | -3 | 5 | -2 | / | /
O=C(NCc1cccc(F)c1)c1cccc2c1C(=O)c1ccc(N3CCCC3)cc1S2(=O)=O | 91* | / | -49 | / | / | /
N#Cc1ccc(NC(=O)Nc2ccc(Cl)cc2)cc1 | 50 | -3 | 29 | -3 | 22* | 15*
COc1ccc(-c2nn(-c3ccccc3)cc2/C=C(\C#N)S(=O)(=O)c2ccccc2)cc1OC | 12 | -2 | 66* | -2 | -1 | 0
CC(=O)c1cccc(Nc2cc(C)nc3c(C)cccc23)c1 | -1 | 0 | 109* | 4 | 1 | 1
O=c1cc(C(F)(F)F)[nH]c2ccc(C(F)(F)F)cc12 | 46 | -3 | 34 | 0 | 8 | 2
COC(=O)c1ccccc1NC(=O)c1nc(S(=O)(=O)Cc2ccccc2)ncc1Cl | -1 | -1 | 54* | 1 | / | /
COC(=O)c1scc2c(=O)cc(C(F)(F)F)[nH]c12 | 63* | -4 | -18 | -2 | 2 | 0
SMILES | CRFBP-R2 agonist | IMP-1 inhibitor | CRFR2-BP antag | VIM-2 inhibitor | zfTRPN1 agonist | TRPML3 ag
Cc1ccc(C(=O)N/C(=C/c2ccco2)C(=O)NCCCn2ccnc2)cc1 | 0 | 0 | 10 | -1 | 1 | 1
COc1ccc(CCN2CC(C(=O)NCc3ccc(F)cc3)CC2=O)cc1OC (stereo not drawn) | 2 | -2 | -1 | -4 | 1 | 1
COc1ccc(Cn2c(-c3ccco3)nc3c(c(=O)c4ccccc4n3C)c2=O)cc1 | -4 | -4 | 72* | 2 | 0 | 0
CCCC1(CCC)NC(=O)N(CC(=O)Nc2ccc(Cl)c(S(=O)(=O)N3CCOCC3)c2)C1=O | 0 | / | 69* | / | / | /
CCOC(=O)C(NC(=O)CCl)(Nc1sc(C)c(CC)c1C#N)C(F)(F)F (stereo not drawn) | 0 | -3 | -18 | -1 | 0 | 0
COc1cc(/C=C2\SC(=S)N(NC(=O)c3ccc(O)cc3)C2=O)ccc1O | 53* | -7 | -53 | -7 | / | /
CCOC(=O)N1CCN(C(=O)CSc2nnc(CNC(=O)c3ccccc3F)o2)CC1 | -4 | -1 | 57* | -4 | 0 | 0
Cc1ccc([N+](=O)[O-])cc1NC(=S)NC(=O)C(C)(C)C | 0 | 5.1* | -2 | 3 | 2 | 0
CCCCCCCCCn1c2c(c(=N)c3c1CCC3)CCC2 | 1 | -2 | -25 | 1 | -1 | 0
Cc1cc(C2=CC(=O)C[C@H](c3ccc(F)cc3)C2)ccc1F | 0 | / | 8 | / | / | /
CN(C)/C=C/C(=O)c1cc(N2CCOCC2)ccc1[N+](=O)[O-] | -2 | 7.4* | -3 | -2 | 1 | -1
CSc1ccc(S(=O)(=O)NCC(=O)OCC(=O)N(C)Cc2ccccc2)cc1[N+](=O)[O-] | 0 | / | 13 | / | / | /
CSCC[C@H](NC(=O)C1CCN(S(=O)(=O)c2ccc(C)cc2)CC1)C(=O)NCC1CCCO1 (stereo partly drawn) | 0 | 0 | 8 | -3 | -1 | -1
CC1=C(C(=O)Nc2ccc(C(=O)NCCCN3CCCCC3C)cc2)SCCO1 (stereo not drawn) | 1 | / | 12 | / | / | /
COc1ccc(C(=O)NCCCCNC(=O)c2ccc(OC)c(OC)c2)cc1OC | 0 | -1 | 10 | -2 | / | /
CCn1c(SCC(=O)N2CCCCC2)nc2c(c1=O)SCC2 | -1 | -2 | 52* | 0 | / | /
COc1ccc2ccccc2c1C(=O)/C=C\c1ccoc1 | 3 | 6.6* | 11 | -2 | 0 | -1
CCN1/C(=C/c2ccc3cccc(C)c3[n+]2CC)Sc2ccccc21 | 205* | -2 | -297 | 0 | 32* | 18*
CC(OC(=O)CCN=C1NS(=O)(=O)c2ccccc21)C(=O)Nc1ccc(F)cc1 (stereo not drawn) | 0 | / | 3 | / | / | /
CCOC(=O)C(C)Sc1nc(=O)n2cccc(C)c2n1 (stereo not drawn) | 0 | -2 | 12 | -1 | 0 | 0
O=C(O)c1cccc(N/N=C/c2cc(Br)cc(Br)c2O)c1 | 4 | -2 | 64* | -2 | 2 | 1
Cc1c(C#N)c(O)n(CCO)c(=O)c1N=Nc1ccc(S(N)(=O)=O)cc1 | -1 | -5 | 20 | -2 | 0 | 0
Cc1cccc(N2CCN(C(=O)c3c(-c4ccccc4)noc3C)CC2)c1C | 1 | -2 | -7 | -3 | / | /
Cc1cc([N+](=O)[O-])ccc1NCc1ccc2ccccc2c1 | 0 | -2 | 18 | -1 | 0 | 1
